Measurements reported in ChEMBL document CHEMBL1122501, “Potential antiatherosclerotic agents. 2. (Aralkylamino)- and (alkylamino) benzoic acid analogues of cetaben” (1983).

Columns and labels:
[1] = system: Rattus norvegicus; experiment: In vivo Sterol lowering activity at dose as 0.01 % of the diet; type: functional
In short: (§1)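 Male CFE or CD-1 Sprague-Dawley rats, 140-150 g; 8 per control group, 4 per test group. Compound mixed into ground chow (w/w) via MeOH-CHCl3 (1:3) solution, solvent evaporated; controls got solvent-treated chow. Fed ad libitum 5 days, food intake monitored, killed fed and bled. Serum sterols and triglycerides by adapted autoanalyzer methods; mean percent of control, Student's t test.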

[2] = system: Rattus norvegicus; experiment: In vivo sterol lowering activity dosed at 0.10 % of the diet; type: functional; in short: as §1
[3] = system: Rattus norvegicus; experiment: In vivo triglyceride lowering activity, dosed at 0.03 % of the diet; type: functional; in short: as §1
[4] = system: Rattus norvegicus; experiment: In vivo triglyceride lowering activity dosed at 0.10 % of the diet; type: functional; in short: as §1
[5] = system: Rattus norvegicus; experiment: In vivo Triglyceride lowering activity at dose as 0.01 % of the diet; type: functional; in short: as §1
[6] = system: Rattus norvegicus; experiment: In vivo Sterol lowering activity at dose as 0.03 % of the diet; type: functional; in short: as §1
[7] = biological target: T1, Sterol O-acyltransferase 1 (Rattus norvegicus) (UniProt O70536); experiment: In vitro inhibitory activity against acyl coenzyme A:cholesterol acyltransferase (ACAT); design: concentration or dose not given beside the values; conditions: concentration not given here
T1 sequence (whole entry): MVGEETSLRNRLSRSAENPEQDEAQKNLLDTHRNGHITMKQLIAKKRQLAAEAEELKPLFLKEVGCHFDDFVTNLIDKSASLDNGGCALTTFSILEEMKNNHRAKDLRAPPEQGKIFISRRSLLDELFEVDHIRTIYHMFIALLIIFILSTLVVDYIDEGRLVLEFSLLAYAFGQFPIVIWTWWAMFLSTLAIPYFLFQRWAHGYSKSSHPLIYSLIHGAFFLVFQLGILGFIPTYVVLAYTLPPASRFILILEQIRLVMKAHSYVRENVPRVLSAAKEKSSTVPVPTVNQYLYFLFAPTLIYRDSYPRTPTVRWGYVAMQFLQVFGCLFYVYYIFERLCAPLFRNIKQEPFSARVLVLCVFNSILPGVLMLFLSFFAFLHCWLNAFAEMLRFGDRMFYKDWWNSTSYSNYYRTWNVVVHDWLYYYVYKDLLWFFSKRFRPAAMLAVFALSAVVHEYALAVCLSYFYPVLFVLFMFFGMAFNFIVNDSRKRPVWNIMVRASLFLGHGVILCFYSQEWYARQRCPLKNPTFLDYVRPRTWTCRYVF
In short: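 ACAT enzyme from rat adrenal homogenate in 0.2 M KH2PO4 buffer pH 7.4, 1000g 15 min 5 °C supernatant (microsomal fraction). Supernatant + BSA (50 mg/mL) + compound at final 5.2 μg/mL + buffer preincubated 10 min 37 °C; [14C]oleoyl-CoA (0.4 μCi) added, 30 min 37 °C. Lipids extracted, TLC; cholesteryl ester zone counted. Mean % inhibition vs no-compound control; Student's t test.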

[8] = system: Rattus norvegicus; experiment: In vivo Sterol lowering activity at dose as 0.03 % of the diet.; type: functional; in short: as §1
[9] = system: Rattus norvegicus; experiment: In vivo Sterol lowering activity at dose as 0.10 % of the diet.; type: functional; in short: as §1
[10] = system: Rattus norvegicus; experiment: In vivo triglyceride lowering activity, dosed at 0.01 % of the diet.; type: functional; in short: as §1
[11] = system: Rattus norvegicus; experiment: In vivo Triglyceride lowering activity at dose as 0.025 % of the diet; type: functional; in short: as §1
[12] = system: Rattus norvegicus; experiment: In vivo Sterol lowering activity at dose as 0.05 % of the diet; type: functional; in short: as §1
[13] = system: Rattus norvegicus; experiment: In vivo triglyceride lowering activity dosed at 0.05 % of the diet; type: functional; in short: as §1
[14] = system: Rattus norvegicus; experiment: In vivo Sterol lowering activity at dose as 0.025 % of the diet; type: functional; in short: as §1
[15] = system: Rattus norvegicus; experiment: In vivo Triglyceride lowering activity at dose as 0.03 % of the diet.; type: functional; in short: as §1
[16] = system: Rattus norvegicus; experiment: In vivo triglyceride lowering activity, dosed at 0.10 % of the diet.; type: functional; in short: as §1

Compound	Diet [1]	serum sterol, percent of control [2]	serum triglycerides, percent of control [3]	serum triglycerides, percent of control [4]	Diet [5]	Diet [6]	inhibition [7]	serum sterol level, percent of control [8]	serum sterol, percent of control [9]	Diet [10]	Diet [11]	Diet [12]	Diet [13]	Diet [14]	Diet [15]	Diet [16]
O=C(O)c1ccc(NCCCCCCCCCCCCc2cccs2)cc1	85%	<70%	<50%	<42%	<59%	<81%	< 57%									
CCCCCCCCCCCCCCCCCCNc1ccc(C(=O)[O-])cc1.[Na+]	<84%	79%	<76%	<52%	90%	86%										
O=C(O)c1ccc(NCCCCCCCCc2ccccc2)cc1	90%	84%	56%	74%	<54%	<78%	< 35%									
CCCCCCCCCC/C=C/CCCNc1ccc(C(=O)[O-])cc1.[Na+]	86%	<82%	117%	<63%	112%	93%										
O=C(O)c1ccc(NCCCc2ccccc2F)cc1	87%		55%	52%	58%		58%	85%	81%							
O=C(O)c1ccc(NC/C=C/c2ccccc2)cc1	86%		43%	44%		70%	0%		96%	85%						
CCCCCCCCCCCCCCCCNc1ccc(C(=O)[O-])cc1.[Na+] [CETABEN SODIUM]	90%	<60%	<60%	<41%	<75%	<76%										
O=C(O)c1ccc(NCCCc2cccc(Cl)c2)cc1	82%		48%	55%	64%		29%	90%	85%							
CCCCCCCCCCCCCCCCNc1cccc(C(=O)O)c1		93%		81%			< 34%				98%	100%	92%	100%		
CCCCCCCCNc1ccc(C(=O)O)cc1		90%		<67%			< 24%				91%	97%	88%	101%		
CCCCCCCCCCCCCNc1ccc(C(=O)[O-])cc1.[Na+]	110%	<76%	70%	<62%	<60%	90%										
CCCCCCCCCCOc1ccc(CNc2ccc(C(=O)O)cc2)cc1		<82%		<37%			< 35%				<54%	<90%	<51%	97%		
CCCCCCCCCC/C=C/CCCNc1ccc(C(=O)OCC)cc1		<86%		83%			< 40%				90%	94%	77%	<86%		
O=C(CCCCC(=O)c1ccc(Cl)cc1)Nc1ccc(C(=O)O)cc1	82%			56%			40%	94%	97%	94%					70%	
CCCCCCCCCCCCCCCCNc1ccc(C(=O)O)cc1 [CETABEN]	<72%	<54%	<45%	<31%	<71%	<71%										
CCCCCCCCCCCCCCCCCNc1ccc(C(=O)O)cc1		87%		<57%			< 34%				80%	<86%	77%	<87%		
CCCCCCCCCCCCCCCNc1ccc(C(=O)O)cc1		<79%		<60%			< 56%				72%	86%	80%	90%		
CCCCCCCCCCCCCCCCCCCNc1ccc(C(=O)[O-])cc1.[Na+]	93%	98%	99%	<70%	102%	98%										
CCOC(=O)c1ccc(NC(=O)CCc2ccc(OC)cc2)cc1	80%						26%	85%	98%	98%					89%	105%
CCCCCCCCCCc1ccc(CNc2ccc(C(=O)OCC)cc2)cc1		99%		94%			< 19%				82%	95%	<69%	90%		
O=C(O)c1ccc(NCCCCCCc2ccc(Cl)cc2)cc1	81%		65%	43%		78%	22%		82%	61%						
CCCCCCCCCCCCNc1ccc(C(=O)[O-])cc1.[Na+]	89%	88%	<56%	<34%	<72%	92%										
